≈ marks a conversion by molar mass, not a printed value.
Legend:
[1] = molecular target: T1, Human immunodeficiency virus type 1 reverse transcriptase (Human immunodeficiency virus 1, UniProt Q72547); assay: Inhibition of HIV1 reverse transcriptase
Outline: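 HIV-1 RT inhibition was measured by a previously published method. Each value is the mean of three experiments, each run in duplicate. Test levels reached 250 µg/ml in the assay mixture.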

HT-1080 = assay: Cytotoxicity against human HT1080 cells; type: functional; details: read-out: ED50 (the source's name)
[2] = Cytotoxicity against human KBV1 cells in absence of vinblastine; type: functional; details: KB-V1, read-out: ED50 (the source's name)
LNCaP = assay: Cytotoxicity against human LNCAP cells; type: functional; details: read-out: ED50 (the source's name)
Lu1 = assay: Cytotoxicity against human Lu1 cells; type: functional; details: read-out: ED50 (the source's name)
SK-MEL-2 = assay: Cytotoxicity against human SK-MEL-2 cells; type: functional; details: read-out: ED50 (the source's name)
[3] = Cytotoxicity against human BC1 cells; type: functional; details: read-out: ED50 (the source's name)
[4] = Cytotoxicity against human KBV1 cells in presence of vinblastine; type: functional; details: KB-V1, read-out: ED50 (the source's name)
KB = assay: Cytotoxicity against human KB cells; type: functional; details: read-out: ED50 (the source's name)
A-431 = assay: Cytotoxicity against human A431 cells; type: functional; details: read-out: ED50 (the source's name)
[5] = Cytotoxicity against human U373 cells; type: functional, U-373MG ATCC; details: U373 MG, read-out: ED50 (the source's name)
P388 = assay: Cytotoxicity against mouse P388 cells; type: functional; details: read-out: ED50 (the source's name)
[6] = Cytotoxicity against human Col1 cells; type: functional; details: read-out: ED50 (the source's name)
ZR-75-1 = assay: Cytotoxicity against human ZR-75-1 cells; type: functional; details: read-out: ED50 (the source's name)
[7] = molecular target: Human immunodeficiency virus type 1 reverse transcriptase (Human immunodeficiency virus 1) (UniProt Q72547); assay: Inhibition of HIV1 reverse transcriptase at 150 ug/ml
Outline: (§1)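 HIV-1 reverse transcriptase inhibition, run by an assay procedure the authors described earlier. Each test concentration was run in duplicate in three separate experiments, and the reported value is the average of the three experiments.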

[8] = molecular target: Human immunodeficiency virus type 1 reverse transcriptase (Human immunodeficiency virus 1) (UniProt Q72547); assay: Inhibition of HIV1 reverse transcriptase at 60 ug/ml; outline: as §1
[9] = molecular target: Human immunodeficiency virus type 1 reverse transcriptase (Human immunodeficiency virus 1) (UniProt Q72547); assay: Inhibition of HIV1 reverse transcriptase at 40 ug/ml; outline: as §1
[10] = molecular target: Human immunodeficiency virus type 1 reverse transcriptase (Human immunodeficiency virus 1) (UniProt Q72547); assay: Inhibition of HIV1 reverse transcriptase at 20 ug/ml; outline: as §1
[11] = molecular target: Human immunodeficiency virus type 1 reverse transcriptase (Human immunodeficiency virus 1) (UniProt Q72547); assay: Inhibition of HIV1 reverse transcriptase at 200 ug/ml; outline: as §1
[12] = molecular target: Human immunodeficiency virus type 1 reverse transcriptase (Human immunodeficiency virus 1) (UniProt Q72547); assay: Inhibition of HIV1 reverse transcriptase at 80 ug/ml; outline: as §1
[13] = molecular target: Human immunodeficiency virus type 1 reverse transcriptase (Human immunodeficiency virus 1) (UniProt Q72547); assay: Inhibition of HIV1 reverse transcriptase at 100 ug/ml; outline: as §1
[14] = molecular target: Human immunodeficiency virus type 1 reverse transcriptase (Human immunodeficiency virus 1) (UniProt Q72547); assay: Inhibition of HIV1 reverse transcriptase at 250 ug/ml; outline: as §1
[15] = Inhibition of HIV2 reverse transcriptase; set-up: species or system Human immunodeficiency virus 2
[16] = molecular target: T1, Human immunodeficiency virus type 1 reverse transcriptase; assay: Inhibition of drug-resistant HIV1 reverse transcriptase

Structure (SMILES)	IC50 [1]	EC50 (HT-1080) [µg/mL]	EC50 [2] [µg/mL]	EC50 (LNCaP) [µg/mL]	EC50 (Lu1) [µg/mL]	EC50 (SK-MEL-2) [µg/mL]	EC50 [3] [µg/mL]	EC50 [4] [µg/mL]	EC50 (KB) [µg/mL]	EC50 (A-431) [µg/mL]	EC50 [5] [µg/mL]	EC50 (P388) [µg/mL]	EC50 [6] [µg/mL]	EC50 (ZR-75-1) [µg/mL]	inhibition [7] [%]	inhibition [8] [%]	inhibition [9] [%]	inhibition [10] [%]	IC50 ([1]; read-out: IC50 (converted)) [µM]	inhibition [11] [%]	other results
COc1cc(C[C@@H](CO)[C@H](CO)Cc2ccc(O)c(OC)c2)ccc1O [(+)-SECOISOLARICIRESINOL]	Not Active																				
C[C@@H]1[C@H](C)[C@H](c2ccc(O)cc2)O[C@@H]1c1ccc(O)cc1 [ANOLIGNAN C]	Not Active	13.1 (≈ 46.1 µM)	> 20	10.8 (≈ 38 µM)	15.8 (≈ 55.6 µM)	7.6 (≈ 26.7 µM)	> 20	> 20	> 20	> 20	18.5 (≈ 65.1 µM)	> 20	16.8 (≈ 59.1 µM)	6.1 (≈ 21.5 µM)							
C=C(Cc1ccc(O)cc1)C(=C)Cc1ccc(O)cc1 [ANOLIGNAN B]		4.7 (≈ 17.6 µM)	> 20	8.7 (≈ 32.7 µM)	11.1 (≈ 41.7 µM)	19 (≈ 71.3 µM)	5.1 (≈ 19.1 µM)	> 20	> 20	> 20	5.7 (≈ 21.4 µM)	1 (≈ 3.75 µM)	18 (≈ 67.6 µM)	> 20	31.2	25.5	17.7	10	4020	32.9	inhibition [12]: 20.9%; inhibition [13]: 27.4%
C=C(Cc1ccc2c(c1)OCO2)C(=C)Cc1ccc(O)cc1O [ANOLIGNAN A]		13.1 (≈ 42.2 µM)	> 20	10.8 (≈ 34.8 µM)	15.8 (≈ 50.9 µM)	7.6 (≈ 24.5 µM)	4.3 (≈ 13.9 µM)	> 20	> 20	> 20	13.5 (≈ 43.5 µM)	> 20	16.8 (≈ 54.1 µM)	6.1 (≈ 19.7 µM)	80.8	51.5	33.8	4.1	195	92.8	inhibition [14]: 97.4%; IC50 [15]: 156.9 µg/mL (≈ 506 µM); IC50 [16]: 342 µM; inhibition [12]: 68.3%; inhibition [13]: 73.9%

— ChEMBL document CHEMBL1148040, “New lignans from Anogeissus acuminata with HIV-1 reverse transcriptase inhibitory activity” (J Nat Prod, 1994)
